Hits are enriched below; roughly 1.5% of the tested compounds scored in any of these assays.
SENP1 inh: inhibitors of human SENP1 SUMO protease catalytic domain; recombinant SENP1 catalytic domain, CyPet-SUMO1-YPet FRET cleavage; inhibition, % at 10 µM; actives 0.21% (n = 360,000); AID 624204;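 active = inhibition at least 30% at 10 µM, raw YFP signal under a set limit, fluorescence ratio 0.5 to 1.5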;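 also: 0% = enzyme with DMSO and 100% = no enzyme wells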
Target sequence (Q9P0U3 419-644 limits assumed): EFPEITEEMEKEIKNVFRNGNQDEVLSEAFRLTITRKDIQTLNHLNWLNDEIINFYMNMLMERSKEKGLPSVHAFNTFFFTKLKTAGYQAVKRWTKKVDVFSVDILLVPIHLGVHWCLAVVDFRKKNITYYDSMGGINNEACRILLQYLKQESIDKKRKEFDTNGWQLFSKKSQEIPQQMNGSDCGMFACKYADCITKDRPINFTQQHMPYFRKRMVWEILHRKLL
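Assay system: hSENP1 catalytic domain, recombinant. Amount: SENP1 enzyme, 20 pM final. Schedule: 50 min reaction, RT, dark. Technique: FRET, CFP and YFP emission. Control set: no-enzyme wells low, DMSO-plus-enzyme wells high control.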
Platelet DG rel: platelet dense granule release activity; human platelet-rich plasma, SFLLRN dense granule ATP release, luminescence; inhibition, %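 (compounds screened at 7.5 µM in platelet-rich plasma)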; actives 0.22% (n = 300,000); AID 1663;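 active = mean replicate score, as percent of positive control, at or above 50; inconclusive = mean below 50 but at least one replicate at or above 50; inactive = mean and every replicate below 50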
Myeloid diff 2: compounds promoting myeloid differentiation | ER-HoxA9 myeloid progenitors, lysozyme-GFP differentiation, flow cytometry | calls only at 10 µM | actives 1% (n = 360,000) | AID 624256;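 active = normalized GFP-positive differentiation at or above the plate's own cutoff, the solvent-only control mean plus 3 SD; inconclusive = no clear call, values can overlap the other calls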;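 also: cells exposed to compound for four days before flow analysis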
VLA-4 inh: inhibition in a human VLA-4 binding assay; P13612; VLA-4 expressing cells, ligand binding flow cytometry; inhibition, % (about 7 µM as worked out from the volumes in the protocol); actives 0.2% (n = 330,000); AID 2557; in the data active = inhibition above about 50%
VLA-4 allo CP: confirmation of allosteric modulators of human VLA-4 integrin. inhibition, % at 6.7 µM. AID 2813. actives 2% (n = 1,300). U937 cells, HUTS-21 LIBS mAb binding, flow cytometry; LDV ligand present at threefold Kd. shares compounds with VLA-4 inh; in the data active = inhibition above about 40%;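 also: 0% = ligand without compound and 100% = no ligand background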
* hit, by the source's call; i = inactive; ? = inconclusive; nt = not tested or not shown.

SMILES	SENP1 inh	Platelet DG rel	Myeloid diff 2	VLA-4 inh	VLA-4 allo CP
CCOc1ccc(CCNc2nc3ccc(C)cc3n3cnnc23)cc1OCC	-0.7	-6.1	i	11.4	nt
C=C(c1ccccc1O)n1ccnc1	1.3	-3.3	i	-28.1	nt
Cc1c(Cl)cn2c(=O)cc(CN(C)Cc3nc4ccccc4c(=O)[nH]3)nc2c1Cl	nt	14.8	nt	-11.3	nt
C=CCn1c(O)c(C2=c3ccccc3=NC2=O)c2ccccc21	0.5	11.3	nt	51.3*	-0.1
NC(=O)c1ccc(NC(=O)CSC(=O)c2ccccc2)cc1	9.4	nt	i	13.4	nt
COc1ccc(N(CC(=O)Nc2cc(C)ccc2C)S(=O)(=O)c2c(C)[nH]c(=O)[nH]c2=O)cc1	4.0	3.5	i	-3.8	-1.1
Cc1cc(Br)c(NC(=O)CSc2n[nH]c(N)n2)c(Br)c1	1.0	nt	i	-19.6	nt
O=C(Nc1ccc(Cl)c(Cl)c1)Nc1ccccc1O	3.2	3.9	i	-26.6	-35.5
C[C@H](NCCc1ccc(O)cc1)[C@H](O)c1ccc(O)cc1	-3.1	nt	i	51.7*	-8.6
O=C(NC(c1ccc(-c2ccccc2)cc1)c1cnccn1)C1CCN(Cc2cccs2)CC1 (stereo not given)	0.9	nt	i	nt	nt
Cc1ccc(NC(=O)C(C)c2ccc(-c3ccccc3)c(F)c2)cc1 (stereo not given)	0.5	3.1	i	88.3*	-1.4
Cc1cc(Cl)ccc1NC(=O)Cn1cncn1	-1.7	2.7	i	52.9*	-0.9
OC[C@H]1O[C@@H](n2cnc3c(NC4CCCC4)ncnc32)[C@H](O)[C@@H]1O	0.4	56.5*	i	5.4	2.7
COC(=O)c1ccc(-n2c(C)cc(C(=O)CSc3ccc(NC(C)=O)cc3)c2C)cc1	-2.4	3.4	i	40.0	-3.6
CCc1cccc(NC(=O)C2CCCN(S(=O)(=O)c3cccnc3)C2)c1 (stereo not given)	1.1	-0.1	?	4.1	nt
CCc1nnc(NC(=O)OCc2ccccc2)s1	1.8	-1.9	i	56.7*	-0.8
Nc1nc(F)nc2c1ncn2[C@@H]1O[C@H](CO)[C@@H](O)[C@H]1O	1.7	77.3*	?	6.2	1.2
O=C1CCc2ccc(NC(=O)C3CC3)cc2N1	-0.3	-0.3	i	54.6*	-9.5
CCN(C[C@H]1N[C@@](Cc2ccccc2)(C(=O)OC)[C@H]2C(=O)N(C)C(=O)[C@@H]12)C(=O)c1ccc(C)cc1	-0.1	nt	i	51.1*	2.0
CCC1=NN(C(=O)Cc2ccc([N+](=O)[O-])cc2)C(O)(C(C)(C)C)C1 (stereo not given)	1.7	-12.9	i	57.7*	-5.8
CCn1cc(C(=O)N[C@@H](CCSC)C(=O)NCCCO)c(=O)c2cc3c(cc21)OCO3	-0.4	9.0	i	40.2	3.7
CCN1CCN(CCCNC(=O)CCC(=O)N2CCOc3ccccc32)CC1	-0.1	6.7	i	28.9	nt
O=C(COC(=O)c1ccc(O)cc1)NCCC1=CCCCC1	-1.8	-3.2	i	60.7*	5.4
Cc1ccccc1-c1cc(C(=O)NCc2ccc3c(c2)OCO3)n(CC2CC(c3cccnc3)=NO2)n1 (stereo not given)	3.4	nt	i	-6.5	nt
Cc1ccc(NC(=O)CSCC(=O)OC(C)C(=O)Nc2ccccc2C)cc1 (stereo not given)	0.4	nt	i	nt	nt
SMILES	SENP1 inh	Platelet DG rel	Myeloid diff 2	VLA-4 inh	VLA-4 allo CP
CCCCCNC(=O)N[C@H](C(=O)O)C(C)C	1.2	-4.3	i	-5.0	nt
Cc1cc(Cl)ccc1NC(=O)CN1CCCC1	1.1	3.0	i	-0.8	nt
C=CCn1c(SCC(=O)Nc2c(C)n(C)n(-c3ccccc3)c2=O)nc2ccccc2c1=O	1.9	nt	i	51.7*	2.7
O=S(=O)(NCCN1CCOCC1)c1ccc2ccccc2c1	-0.3	nt	i	-1.1	nt
Cn1c(=N)n(CC(O)c2ccco2)c2ccccc21 (stereo not given)	-3.8	0.3	i	-0.2	nt
COc1cccc(-n2c(Cc3cc(=O)[nH]c(=O)[nH]3)nnc2SCC(=O)N2CCC(C)CC2)c1	6.9	-0.6	i	17.3	4.7
O=C(NCc1cccc(Cl)c1)c1ccc2nc(N3CCOCC3)sc2c1	0.4	2.8	i	22.6	-0.1
O=C(NN=C1CCCCCC1)c1cc(-c2ccccc2)nc2ccccc12	-1.7	-4.3	i	12.5	nt
CCOc1ccccc1CN1CCC(N2CCOCC2)CC1	-0.9	2.8	i	9.6	nt
c1ccc(-c2ncnc3cc4n(c23)CCC4)cc1	0.8	2.9	i	61.0*	-1.1
CCOc1ccc(NC(=O)C2CCCN(S(=O)(=O)c3ccc4c(c3)C(C)(C)C(=O)N4C)C2)cc1 (stereo not given)	2.5	nt	i	nt	nt
O=C(Nc1ccsc1C(=O)O)c1cccc(C(F)(F)F)c1	2.7	-2.7	i	40.2	-16.7
CCOC(=O)N1CCN(Cc2nc3cc(NC(=O)CC(C)C)ccc3n2CC)CC1	-5.6	-0.7	i	51.0*	-1.2
COc1cc(C)nc(-n2nc(C)cc2OC)n1	2.7	-4.6	i	-8.2	0.0
CCOC(=O)N1CCN(Cc2nc3cc(NC(=O)CC(C)C)ccc3n2C)CC1	0.4	-11.3	i	-8.2	nt
OCC1OC(n2cnc3c(NC4CCCCC4)ncnc32)C(O)C1O (stereo not given)	2.6	41.8	i	-31.4	5.1
Cc1onc(-c2c(F)cccc2Cl)c1C(=O)OCC(=O)NCc1ccccc1	-3.1	nt	i	4.9	nt
O=c1ccc(S(=O)(=O)N2CCCC2)cn1Cc1ccc(F)cc1	0.8	nt	i	10.5	nt
O=C(/C=C/c1ccccc1)c1ccc2c(c1)OCCCCO2	-1.6	9.8	i	-1.8	nt
Cn1cc(CCC(=O)NCCCc2ccccc2)c2ccccc21	-0.1	-7.9	i	16.3	nt
CCCCN(Cc1cccs1)S(=O)(=O)c1ccc(-c2ccc(=O)[nH]n2)s1	-3.3	4.4	i	-3.3	nt
Cc1cccc(C)c1NC(=O)C(C1CC1)n1c(-c2ccc(=O)[nH]c2)nc2ccccc21 (stereo not given)	0.5	nt	i	nt	nt
Cc1ccc(C)c(N2CCN(C(=O)c3ccc4nc(N5CCOCC5)sc4c3)CC2)c1	2.0	-13.3	i	4.3	-0.8
O=C(c1ccc2nc(N3CCCCC3)sc2c1)N1CCN(c2ccccn2)CC1	2.6	-3.2	i	49.2	7.7
Oc1ccc(/C=N/Nc2ccc(C(F)(F)F)cn2)c(O)c1	5.1	10.7	?	4.8	nt
SMILES	SENP1 inh	Platelet DG rel	Myeloid diff 2	VLA-4 inh	VLA-4 allo CP
N#CC(C(=O)NCCc1ccccc1)c1nc2ccccc2nc1N1CCCCC1 (stereo not given)	5.2	-1.1	i	-1.7	nt
CCOc1ccccc1NC(=O)C1CCCN(S(=O)(=O)c2ccc3c(c2)C(C)(C)C(=O)N3C)C1 (stereo not given)	1.1	-10.3	i	49.5*	0.0
COc1ccc([N+](=O)[O-])cc1NC(=O)C(C)OC(=O)C1CCC1 (stereo not given)	0.6	7.2	i	-16.1	nt
CN(C)/C=C/c1onc(-c2c(Cl)cccc2Cl)c1C#N	-49.6	1.9	i	-12.1	nt
CCCCCCOc1ccc(N2C(=O)CC(N3CCC(C(=O)OCC)CC3)C2=O)cc1 (stereo not given)	3.5	-7.4	i	-9.9	-3.5
C=CCn1c(SCC(=O)Nc2c(C)n(C)n(-c3ccccc3)c2=O)nc2scc(-c3ccccc3)c2c1=O	-0.9	0.8	i	7.7	nt
COc1cc(CCC(=O)Nc2ccc(C)c(S(=O)(=O)N3CCCCCC3)c2)cc(OC)c1OC	0.1	nt	i	14.4	nt
COc1ccc(Cl)cc1NC(=O)CCNC(=O)OCc1ccccc1	2.5	4.4	i	10.5	nt
CCCOc1ccc(N2C(=O)CC(N(Cc3ccc(S(N)(=O)=O)cc3)C(=O)CC)C2=O)cc1 (stereo not given)	-1.1	-59.8	i	-5.3	-5.0
O=c1[nH]cnc2c1nc(SCc1ccccc1)n2C1OC(CO)C(O)C1O (stereo not given)	-0.8	-8.1	i	51.1*	8.2
O=C(c1cc(-c2ccccn2)nc2c(Cl)cccc12)N1CCN(S(=O)(=O)c2ccccc2)CC1	-2.3	-0.5	i	-8.2	nt
CCOC(=O)C1CCN(C2CC(=O)N(c3ccc(OCC)cc3)C2=O)CC1 (stereo not given)	2.5	-3.2	i	-10.6	-5.8
